Experimental data from paper PMC7113734 (Antiviral Research, 2016).
Where two headings read alike, the source gives them in different places.

Key:
cytochrome P450 enzymes = experiment: Inhibition of cytochrome P450 enzymes; type: in vitro ADME
[1] = tested on: drug-resistant HIV-1 strains; experiment: Antiviral activity against drug-resistant HIV-1 strains in MT-4; type: cell-based; conditions: MT-4
[2] = tested on: HL2/3 cells expressing HIV-1 gp120 and gp41 fusing with HeLa-CD4-LTR-β-gal cells; experiment: Fusion inhibition assay; type: cell-based; conditions: Human immunodeficiency virus 1, HL2/3, read-out: Fusion inhibition EC50 ± SD
Method in brief: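 HeLa-CD4-LTR-β-Gal cells incubated with test compound for 1 h at 37°C/5% CO2, then co-cultured 48 h with HL2/3 cells. Cells lysed and β-galactosidase expression measured by chemiluminescent Gal-Screen.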

[3] = tested on: clinical HIV-1 subtype B virus 92US723; experiment: Antiviral activity with added serum proteins in fresh human PBMCs; type: cell-based; conditions: 50% human serum, AAGP or HSA vs medium only
HIV strain 92US727 = experiment: Cell-to-cell virus transmission assay in fresh human PBMCs; type: cell-based, HIV-1
Method in brief: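 HIV-infected fresh human PBMCs treated 3 days with six concentrations of test compound. Passaged every 3 days for three passages at fixed compound concentration; 80% of culture volume replaced with fresh compound-containing medium and uninfected cells. Cell-free supernatants collected on sub-culture days for RT activity and extracellular p24 antigen. TCID50 per passage by endpoint dilution.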

in vitro = conditions: human, CC50 (cytotoxic concentration), fresh human PBMCs
[4] = tested on: IIIB strain of HIV-1 in CEM-SS cells; experiment: Combination drug interaction evaluation; type: cell-based
Method in brief: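 CEM-SS cells infected with HIV-1 IIIB; inhibition of cytopathic effect measured for the test compound in two-drug combinations with known anti-HIV agents. Efficacy and toxicity analysed by Prichard–Shipman MacSynergy II. Expected additive inhibition computed from each agent's single-agent dose–response; inhibition above expected at each concentration calculated at 95%, 99% and 99.9% confidence. −99 to −51 μM2% scored antagonistic; <−100 highly antagonistic.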

[5] = tested on: influenza A virus type H1N1; experiment: DMID antiviral screening, influenza A; type: cell-based
HIVIIIB = experiment: Cell-to-cell virus transmission assay in CEM-SS cells; type: cell-based, HIV-1
HIV-1 protease = HIV-1 protease (Human immunodeficiency virus type 1 group M subtype B, UniProt P04585); experiment: HIV-1 protease inhibition assay; type: biochemical
HIV-1IIIB [6] = experiment: Antiviral activity with added serum proteins in CEM-SS cells; type: cell-based
Pharmacokinetics in rats = type: in vivo; conditions: male, Sprague-Dawley, rat, plasma, po, 1000 mg/kg
Method in brief: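 Male Sprague-Dawley rats, n = 3 per route. Prodrug given as IV bolus (50 mg/kg, 12.5 mg/mL in 5% DMSO/50% PEG300 in saline) or PO (1000 mg/kg, […] in 2% CMC suspension). Blood sampled over 24 h into sodium fluoride plus citric acid, kept on wet ice <10 min, then centrifuged at 4 °C. Plasma stored at −80 °C; prodrug and active metabolite quantified by UPLC-MS/MS (prodrug LLOQ 0.10 ng/mL).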

MT-4 cells = experiment: Toxicity to MT-4 cells; type: cell-based; conditions: all assays
[7] = tested on: drug resistant clinical HIV isolates; experiment: Antiviral activity against drug-resistant HIV-1 in PBMCs; type: cell-based; conditions: Human immunodeficiency virus 1, PBMC
hERG = hERG (Homo sapiens, UniProt Q12809); experiment: Standard hERG test for cardiotoxicity
hERG, sequence (Q12809 whole entry): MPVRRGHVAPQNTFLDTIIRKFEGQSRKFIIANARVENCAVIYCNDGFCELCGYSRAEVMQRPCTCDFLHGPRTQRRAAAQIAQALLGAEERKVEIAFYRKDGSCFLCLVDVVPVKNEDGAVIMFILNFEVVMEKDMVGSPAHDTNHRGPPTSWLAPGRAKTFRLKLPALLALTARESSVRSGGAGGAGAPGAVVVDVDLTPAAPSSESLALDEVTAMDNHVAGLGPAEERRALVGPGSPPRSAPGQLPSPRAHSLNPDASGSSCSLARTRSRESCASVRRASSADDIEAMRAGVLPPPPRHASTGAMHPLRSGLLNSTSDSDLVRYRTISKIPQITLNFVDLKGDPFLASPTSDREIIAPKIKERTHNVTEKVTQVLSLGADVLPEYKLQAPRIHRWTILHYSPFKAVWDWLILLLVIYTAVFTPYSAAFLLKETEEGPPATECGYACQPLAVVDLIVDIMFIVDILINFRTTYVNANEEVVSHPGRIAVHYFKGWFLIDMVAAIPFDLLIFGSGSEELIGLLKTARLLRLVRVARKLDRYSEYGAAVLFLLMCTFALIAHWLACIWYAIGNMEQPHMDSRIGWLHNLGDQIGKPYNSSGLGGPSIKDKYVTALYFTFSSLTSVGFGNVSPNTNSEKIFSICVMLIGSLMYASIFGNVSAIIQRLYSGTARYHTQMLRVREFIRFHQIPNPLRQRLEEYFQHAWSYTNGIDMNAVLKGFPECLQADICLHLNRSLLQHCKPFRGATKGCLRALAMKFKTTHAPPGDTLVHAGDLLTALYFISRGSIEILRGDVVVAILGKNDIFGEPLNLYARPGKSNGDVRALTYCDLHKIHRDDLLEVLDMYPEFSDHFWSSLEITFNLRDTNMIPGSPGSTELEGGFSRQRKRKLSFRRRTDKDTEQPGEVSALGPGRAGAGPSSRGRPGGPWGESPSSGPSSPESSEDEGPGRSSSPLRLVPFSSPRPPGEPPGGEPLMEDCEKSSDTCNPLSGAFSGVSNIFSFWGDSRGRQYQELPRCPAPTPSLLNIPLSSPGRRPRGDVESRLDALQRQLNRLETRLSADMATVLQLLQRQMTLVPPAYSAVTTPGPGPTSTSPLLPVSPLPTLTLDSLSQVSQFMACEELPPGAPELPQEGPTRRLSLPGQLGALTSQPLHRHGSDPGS

wild type HIV-1 RT = wild type HIV-1 RT (Human immunodeficiency virus type 1 group M subtype B, UniProt P04585); experiment: Biochemical RT inhibition assay
HIV-1 integrase = HIV-1 integrase (Human immunodeficiency virus type 1 group M subtype B, UniProt P04585); experiment: HIV-1 integrase inhibition assay; type: biochemical
[8] = tested on: HIV attachment to HeLa-CD4-LTR-β-gal cells; experiment: Attachment inhibition assay; type: cell-based, HIV-1; conditions: Human immunodeficiency virus 1, read-out: Attachment inhibition EC50 ± SD
HIV-1IIIB [9] = experiment: Drug-resistant virus selection by serial dose escalation; type: cell-based; conditions: fourteen passages, CEM-SS cells

NC(=O)CCNC(=O)c1ccccc1S [MDH-1-38, N-(3-amino-3-oxopropyl)-2-mercaptobenzamide]
inhibition of cytochrome P450 enzymes (cytochrome P450 enzymes): neither NS1040 nor MDH-1-38 had significant inhibitory activity | EC50 ([1]; Human immunodeficiency virus 1, read-out: Mean EC50 ± SD, AZT- and NNRTI-resistant, RT 4xAZT/L100I): 3.59 ± 1.25 µM | EC50 ([1]; Human immunodeficiency virus 1, read-out: Mean EC50 ± SD, AZT- and NNRTI-resistant, RT 4xAZT/Y181C): 4.87 ± 0.22 µM | EC50 ([1]; Human immunodeficiency virus 1, read-out: Mean EC50 ± SD, AZT-resistant, RT 4xAZT (D67N/K70R/T215Y/K219Q)): 3.31 ± 2.2 µM | EC50 ([1]; Human immunodeficiency virus 1, read-out: Mean EC50 ± SD, Atazanavir-resistant, PR I50L): 0.82 ± 0.37 µM | EC50 ([1]; Human immunodeficiency virus 1, read-out: Mean EC50 ± SD, Didanosine-resistant, RT L74V): 3.93 ± 2.33 µM | EC50 ([1]; Human immunodeficiency virus 1, read-out: Mean EC50 ± SD, Enfuviritide-resistant, Env V38A/N126K): 7.09 ± 0.03 µM | EC50 ([1]; Human immunodeficiency virus 1, read-out: Mean EC50 ± SD, Indinavir-, Ritonavir-resistant, PR I84V): 2.54 ± 0.93 µM | EC50 ([1]; Human immunodeficiency virus 1, read-out: Mean EC50 ± SD, Indinavir-, Ritonavir-resistant, PR V82A): 10.3 ± 5.34 µM | EC50 ([1]; Human immunodeficiency virus 1, read-out: Mean EC50 ± SD, Indinavir-, Ritonavir-resistant, PR V82F/I84V): 4.1 ± 0.47 µM | EC50 ([1]; Human immunodeficiency virus 1, read-out: Mean EC50 ± SD, Lamivudine-resistant, RT M184V): 2.7 ± 1.52 µM | EC50 ([1]; Human immunodeficiency virus 1, read-out: Mean EC50 ± SD, NNRTI-resistant, RT K103N/Y181C): 8.03 ± 1.45 µM | EC50 ([1]; Human immunodeficiency virus 1, read-out: Mean EC50 ± SD, NNRTI-resistant, RT K103N): 3.97 ± 1.31 µM | EC50 ([1]; Human immunodeficiency virus 1, read-out: Mean EC50 ± SD, NNRTI-resistant, RT L100I): 1.22 ± 0.01 µM | EC50 ([1]; Human immunodeficiency virus 1, read-out: Mean EC50 ± SD, NNRTI-resistant, RT V106A): 2.74 ± 2.17 µM | EC50 ([1]; Human immunodeficiency virus 1, read-out: Mean EC50 ± SD, NNRTI-resistant, RT V108I): 3.84 ± 1.6 µM | EC50 ([1]; Human immunodeficiency virus 1, read-out: Mean EC50 ± SD, NNRTI-resistant, RT V179D): 3.57 ± 1.81 µM | EC50 ([1]; Human immunodeficiency virus 1, read-out: Mean EC50 ± SD, NNRTI-resistant, RT Y181C): 3.99 ± 1.59 µM | EC50 ([1]; Human immunodeficiency virus 1, read-out: Mean EC50 ± SD, NNRTI-resistant, RT Y188C): 3.37 ± 2.15 µM | EC50 ([1]; Human immunodeficiency virus 1, read-out: Mean EC50 ± SD, Raltegravir-resistant, IN Q148H/G140S): 3.39 ± 2.15 µM | EC50 ([1]; Human immunodeficiency virus 1, read-out: Mean EC50 ± SD, Saquinavir-resistant, PR G48V/L90M): 1 ± 0.34 µM | EC50 ([1]; Human immunodeficiency virus 1, read-out: Mean EC50 ± SD, Tenofovir-resistant, RT K65R): 4.29 ± 0.64 µM | EC50 [2]: 83.3 ± 26.4 µM | change in antiviral activity with serum protein additives [3]: no significant change in antiviral activity | RT (HIV strain 92US727; Passage 1, 3.25 μM): 216 cpm | TCID50/mL (HIV strain 92US727; Passage 1, 3.25 μM): 3.75 × 10^2 TCID50/mL | p24 (HIV strain 92US727; Passage 1, 3.25 μM): 816 pg/mL | RT (HIV strain 92US727; Passage 2, 3.25 μM): 730 cpm | TCID50/mL (HIV strain 92US727; Passage 2, 3.25 μM): 4.90 × 10^3 TCID50/mL | p24 (HIV strain 92US727; Passage 2, 3.25 μM): 2642 pg/mL | RT (HIV strain 92US727; Passage 3, 3.25 μM): 11,080 cpm | TCID50/mL (HIV strain 92US727; Passage 3, 3.25 μM): 2.17 × 10^4 TCID50/mL | p24 (HIV strain 92US727; Passage 3, 3.25 μM): 55,429 pg/mL | CC50 (in vitro): > 231 µM | mean synergy volume ([4]; in combination with amprenavir): 101 ± 61 μM^2% | mean synergy volume ([4]; in combination with dolutegravir): 95.7 ± 44.3 μM^2% | mean synergy volume ([4]; in combination with enfuviritide): 80.8 ± 32.9 μM^2% | mean synergy volume ([4]; in combination with lopinavir): 108 ± 64.5 μM^2% | mean synergy volume ([4]; in combination with nelfinavir): 498 ± 288 μM^2% | mean synergy volume ([4]; in combination with ritonavir): 282 ± 111 μM^2% | antiviral activity [5]: failed to show any activity | RT (HIVIIIB; Passage 1, 2 μM): 22 cpm | TCID50/mL (HIVIIIB; Passage 1, 2 μM): 0 TCID50/mL | p24 (HIVIIIB; Passage 1, 2 μM): 619 pg/mL | RT (HIVIIIB; Passage 2, 2 μM): 185 cpm | TCID50/mL (HIVIIIB; Passage 2, 2 μM): 2.46 × 10^5 TCID50/mL | p24 (HIVIIIB; Passage 2, 2 μM): 28,255 pg/mL | RT (HIVIIIB; Passage 3, 2 μM): 2820 cpm | TCID50/mL (HIVIIIB; Passage 3, 2 μM): 2.41 × 10^4 TCID50/mL | p24 (HIVIIIB; Passage 3, 2 μM): 394,996 pg/mL | EC50 (HIV-1 protease): > 100 µM | fold decrease in potency (HIV-1IIIB [6]; in the presence of 50% human AB serum): ~4.5 fold | fold decrease in potency (HIV-1IIIB [6]; in the presence of HSA (10 mg/mL)): 4.5 fold | bioavailability (Pharmacokinetics in rats): 64% | non-toxic up to high test concentration (MT-4 cells): > 100 µM | EC50 ([7]; read-out: PBMC/HIV-1 EC50 ± SD, Multi-drug resistant AD. MDR): 10.6 ± 6.95 µM | EC50 ([7]; read-out: PBMC/HIV-1 EC50 ± SD, Multi-drug resistant MDR769): 3.5 ± 1.45 µM | EC50 ([7]; read-out: PBMC/HIV-1 EC50 ± SD, NNRTI-resistant A17R): 11.4 ± 8.47 µM | EC50 ([7]; read-out: PBMC/HIV-1 EC50 ± SD, NNRTI-resistant N119): 2.58 ± 2.52 µM | EC50 ([7]; read-out: PBMC/HIV-1 EC50 ± SD, PI-resistant 144-44): 9.78 ± 8.23 µM | EC50 ([7]; read-out: PBMC/HIV-1 EC50 ± SD, PI-resistant 1002-60): 2.04 ± 1.03 µM | EC50 ([7]; read-out: PBMC/HIV-1 EC50 ± SD, PI-resistant 1022-48): 0.98 ± 0.64 µM | EC50 ([7]; read-out: PBMC/HIV-1 EC50 ± SD, PI-resistant 1026-60): 2.67 ± 0.4 µM | EC50 ([7]; read-out: PBMC/HIV-1 EC50 ± SD, PI-resistant 1064-52): 3.06 ± 0.28 µM | EC50 ([7]; read-out: PBMC/HIV-1 EC50 ± SD, Wild Type 92US727): 3.32 ± 1.95 µM | hERG test for cardiotoxicity (hERG): negative | EC50 (wild type HIV-1 RT): > 100 µM | EC50 (HIV-1 integrase): > 100 µM | EC50 [8]: 44.4 ± 7.21 µM | selection of resistant virus (HIV-1IIIB [9]): did not result in resistance
